Data from ChEMBL document CHEMBL4425094, “Novel Benzo[a]quinolizidine Analogs Induce Cancer Cell Death through Paraptosis and Apoptosis” (J Med Chem, 2016).
The source made the active and inactive calls. The rule behind the calls is not given here.

Assays:
PC-3 [1] = experiment: Cytotoxicity against human PC3 cells assessed as cell growth inhibition after 24 hrs by MTT assay; format: functional, cell-based; conditions: PC-3, 24 h
How it was run: (§1)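 Cells seeded 24 h in RPMI 1640 + 10% FBS. RWPE-1 was kept in K-SFM with bovine pituitary extract and EGF. Cells then exposed to compounds for 24 h at 37 °C, 5% CO2, with DMSO vehicle and docetaxel as positive control. MTT added for 4 h, absorbance read at 570 nm. Triplicate runs, IC50 reported as mean of three experiments.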

RWPE-1 = experiment: Cytotoxicity against human RWPE1 cells assessed as cell growth inhibition after 24 hrs by MTT assay; format: cell-based; conditions: RWPE-1, 24 h; how it was run: as §1
PC-3 [2] = experiment: Induction of cell cycle arrest in human PC3 cells assessed as accumulation in G0/G1 phase at 1 uM after 24 hrs by […]propidium iodide based flow cytometric analysis (reference value: 43.5 to 62.5 %); format: functional
PC-3 [3] = experiment: Induction of cell cycle arrest in human PC3 cells assessed as accumulation in G2 phase at 0.5 uM after 24 hrs by […]propidium iodide based flow cytometric analysis (reference value: 16.3 to 25 %); format: functional
PC-3 [4] = experiment: Induction of apoptosis in human PC3 cells assessed as early apoptotic cells at 1 uM after 24 hrs by Annexin V-FITC/propidium iodide based flow cytometric analysis (reference value: 2.3 %); format: functional
How it was run: (§2)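 PC3 cells exposed to 0.5, 1 or 2 μM for 24 h, then stained with Annexin V-FITC and PI and analyzed by FACSCalibur flow cytometry. Populations assigned as necrotic (Annexin V−/PI+), late apoptotic (double positive), normal (Annexin V−/PI−) and early apoptotic (Annexin V+/PI−). DMSO vehicle control.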

PC-3 [5] = experiment: Induction of apoptosis in human PC3 cells assessed as late apoptotic cells at 1 uM after 24 hrs by Annexin V-FITC/propidium iodide based flow cytometric analysis (reference value: 1.1 %); format: functional; how it was run: as §2
PC-3 [6] = experiment: Induction of apoptosis in human PC3 cells assessed as necrotic cells at 1 uM after 24 hrs by Annexin V-FITC/propidium iodide based flow cytometric analysis (reference value: 1.1 %); format: functional; how it was run: as §2
PC-3 [7] = experiment: Induction of apoptosis in human PC3 cells assessed as viable cells at 2 uM after 24 hrs by Annexin V-FITC/propidium iodide based flow cytometric analysis (reference value: 95.4 %); format: functional; conditions: PC-3, 24 h, read-out: Activity; how it was run: as §2
PC-3 [8] = experiment: Induction of apoptosis in human PC3 cells assessed as necrotic cells at 2 uM after 24 hrs by Annexin V-FITC/propidium iodide based flow cytometric analysis (reference value: 1.1 %); format: functional; how it was run: as §2
PC-3 [9] = experiment: Induction of apoptosis in human in human PC3 cells assessed as reduction in cell viability in presence of pan-caspase inhibitor Z-VAD-fmk by MTT assay; format: functional, cell-based
How it was run: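 PC3 cells pretreated with Z-VAD-fmk (10 μM) or Ac-DEVD-CHO (50 μM) before compound exposure. Viability read by MTT at 570 nm. Significance tested against control by Student's t test.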

PC-3 [10] = experiment: Cytotoxicity in human PC3 cells assessed as reduction in cell viability incubated for 22 hrs after ER stress inhibitor 4-PBA exposure for 2 hrs by MTT assay; format: functional, cell-based
How it was run: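 PC3 cells pretreated 2 h with 4-PBA (100 μM), then compound added for a further 22 h. Viability measured by MTT. GRP78 assessed by Western blot, along with XBP1 mRNA splicing analysis. Morphology by phase contrast.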

PC-3 [11] = experiment: Growth inhibition of human PC3 cells at IC30 in presence of […] by MTT assay; format: functional
PC-3 [12] = experiment: Cytotoxicity in human PC3 cells assessed as reduction in cell viability after 24 hrs in presence of AcT-D by MTT assay; format: functional, cell-based
How it was run: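 PC3 cells pretreated with 10 μM actinomycin D or 5 μM cycloheximide, then treated with compound for 24 h. Viability by MTT at 570 nm. Vacuolation imaged by phase-contrast microscopy.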

PC-3 [13] = experiment: Induction of autophagy in human PC3 cells assessed as increase in p62/SQSTM1 expression after 4 hrs by Western blot analysis; format: functional, cell-based
How it was run: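 PC3 cells in RPMI 1640 with 10% FBS, treated with compound for timed intervals. DMSO vehicle control. Lysis in RIPA buffer, 40 μg protein per lane on SDS-PAGE, transfer to nitrocellulose. Primary antibodies overnight at 4 °C, HRP-secondary 45 min, ECL detection. GAPDH or β-actin used as loading control.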

PC-3 [14] = experiment: Cytotoxicity against human PC3 cells assessed as reduction in cell viability at 1 uM after 24 hrs in presence of PI3K inhibitor 3-MA by MTT assay; format: functional, cell-based
How it was run: (§3)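 PC3 cells pretreated with autophagy inhibitor 3-MA or E64d, then given 1 μM compound for 24 h. Viability measured by MTT (4 h, 570 nm). Morphology checked by phase-contrast microscopy.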

PC-3 [15] = experiment: Cytotoxicity against human PC3 cells assessed as reduction in cell viability at 1 uM after 24 hrs in presence of […] inhibitor E-64d by MTT assay; format: functional, cell-based; how it was run: as §3
PC-3 [16] = experiment: Induction of autophagy in human PC3 cells transfected with LC3-targeting siRNA assessed as vacuole formation at 1 uM after 24 hrs by phase-contrast microscopic analysis; format: functional, cell-based
How it was run: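 PC3 cells plated at 20−30% confluency, then transfected 24 h later with 50 nM LC3-targeting or scrambled siRNA by lipofection. After 48 h they were exposed to 1 μM agent for a further 24 h, followed by phase-contrast imaging and Western blotting.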

PC-3M [17] = experiment: Antitumor activity against human PC3M-lluc-C6 cells xenografted in athymic Balb/c mouse assessed as tumor volume at 15 mg/kg, ip administered every 2 days for 18 days (reference value: 845.6 +/- 84.3 mm'3); format: functional
PC-3M [18] = experiment: Antitumor activity against human PC3M-lluc-C6 cells xenografted in athymic Balb/c mouse assessed as decrease in tumor burden by measuring photon intensity at 15 mg/kg, ip measured on day 18 by bioluminescence method (reference value: 2.332 x 10^10 photons/s/cm2); format: functional
PC-3M [19] = experiment: Antitumor activity against human PC3M-lluc-C6 cells xenografted in athymic Balb/c mouse assessed as decrease in tumor burden by measuring photon intensity at 15 mg/kg, ip measured on day 9 by bioluminescence method (reference value: 6.501 x 10^9 photons/s/cm2); format: functional
PC-3M [20] = experiment: Induction of paraptosis in human PC3M-lluc-C6 cells xenografted in athymic Balb/c mouse at 15 mg/kg, ip administered every 2 days for 18 days by H and E staining based method; format: functional, organism-based
How it was run: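 Subcutaneous PC3M-luc-C6 xenografts (5 × 10^6 cells) were grown in 6-week male athymic BALB/c-nu mice. Groups of n = 5 received 15 mg/kg i.p. every 2 days from ~0.1 cm3 tumor volume, with a vehicle group. Excised tumor tissue was examined by H&E staining for vacuoles.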

[21] = Toxicity in athymic Balb/c mouse assessed as induction of mortality at 15 mg/kg, ip administered every 2 days for 18 days; format: organism-based; conditions: in vivo
How it was run: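 Male athymic BALB/c-nu mice, 6 weeks old, bearing subcutaneous PC3M-luc-C6 xenografts (5 × 10^6 cells, right anterior flank) were grouped (n = 5) once tumours reached about 0.1 cm3. They received a 15 mg/kg suspension intraperitoneally every 2 days for 18 days, alongside placebo and docetaxel (15 mg/kg) groups. Body weight and deaths were recorded.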

## Cc1cc(C)cc(COc2cc3c(cc2OCc2cc(C)cc(C)c2)[C@@H]2C[C@H](O)C[C@@H](C)N2CC3)c1 (racemic)
PC-3 [1]
  IC50: 660 nM
RWPE-1
  IC50: 5.06 µM
PC-3 [2]
  Activity: 65.1 - 78%
PC-3 [3]
  Activity: 13.7 - 14.9%
PC-3 [4]
  Activity: 5.9%
PC-3 [5]
  Activity: 2.6%
PC-3 [6]
  Activity: 1.6%
PC-3 [7]
  viability at 2 µM: 40%
PC-3 [8]
  Activity: 3.1%
PC-3 [9]
  Activity: inactive
PC-3 [10]
  Activity: inactive
PC-3 [11]
  growth inhibition (GI): 54%
PC-3 [12]
  Activity: inactive
PC-3 [13]
  Activity: inactive
PC-3 [14]
  Activity: inactive
PC-3 [15]
  Activity: inactive
PC-3 [16]
  Activity: inactive
PC-3M [17]
  Activity: 410.2 mm3
PC-3M [18]
  Activity: 1.766 ×10⁹ /s/cm2
PC-3M [19]
  Activity: 2.45 ×10⁹ /s/cm2
PC-3M [20]
  Activity: Active
[21]
  Activity: Non-Toxic
